Converted amounts (≈) assume the structure as drawn. The source made the active and inactive calls. The calls are words filed in the database; no cut-off is given here.
Key:
Staphylococcus aureus [1] = test: Bacterial killing activity of methicillin-resistant Staphylococcus aureus at 0.25 ug/ml; assay type: functional, organism-based
In short: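 Time-kill per CLSI with a starting inoculum of approximately 10^7 CFU/ml. Dalbavancin was tested at 0.25, 1, 4 and 16 µg/ml, chosen to reflect free plasma levels plus a lower level. Viable counts were taken over 24 h and reported as log10 decrease.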

Staphylococcus aureus [2] = test: Antimicrobial activity against methicillin-resistant Staphylococcus aureus FB1051634 by broth microdilution method; assay type: functional
In short: (§1)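 Clinical staphylococcal isolates from US hospitals with known resistance phenotypes.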

[3] = test system: Staphylococcus haemolyticus; test: Antimicrobial activity against Staphylococcus haemolyticus FB954177 by broth microdilution method; assay type: functional
Staphylococcus aureus [4] = test: Antimicrobial activity against methicillin-susceptible Staphylococcus aureus FB892379 by broth microdilution method; assay type: functional; in short: as §1
[5] = test system: Staphylococcus epidermidis; test: Antimicrobial activity against methicillin-resistant Staphylococcus epidermidis FB758988 by broth microdilution method; assay type: functional; in short: as §1
Enterococcus faecium [6] = test: Antimicrobial activity against vancomycin-susceptible Enterococcus faecium FB769334
[7] = test system: Staphylococcus epidermidis; test: Antimicrobial activity against methicillin-resistant Staphylococcus epidermidis FB750345 by broth microdilution method; assay type: functional; in short: as §1
[8] = test system: Staphylococcus haemolyticus; test: Antimicrobial activity against Staphylococcus haemolyticus FB953975 by broth microdilution method; assay type: functional
Enterococcus faecium [9] = test: Antimicrobial activity against vancomycin-susceptible Enterococcus faecium FB767191
[10] = test system: Staphylococcus epidermidis; test: Antimicrobial activity against methicillin-resistant Staphylococcus epidermidis FB896283 by broth microdilution method; assay type: functional; in short: as §1
Staphylococcus aureus [11] = test: Bacterial killing activity of methicillin-susceptible Staphylococcus aureus at 0.25 ug/ml; assay type: functional, organism-based
In short: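 Time-kill per CLSI; inoculum approximately 10^7 CFU/ml; dalbavancin at 0.25, 1, 4 and 16 µg/ml; viable counts after 24 h exposure, expressed as log10 reduction.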

Streptococcus pyogenes [12] = test: Antimicrobial activity against erythromycin-susceptible Streptococcus pyogenes FB1041626 by broth microdilution method; assay type: functional
In short: (§2)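 Clinical US hospital isolates. The medium was supplemented with 2 to 5% lysed horse blood.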

Streptococcus pyogenes [13] = test: Antimicrobial activity against erythromycin-susceptible Streptococcus pyogenes FB1041775 by broth microdilution method; assay type: functional
Enterococcus faecalis [14] = test: Antimicrobial activity against vancomycin-susceptible Enterococcus faecalis FB766323; assay type: functional
Streptococcus pyogenes [15] = test: Antimicrobial activity against erythromycin-resistant Streptococcus pyogenes FB764371 by broth microdilution method; assay type: functional; in short: as §2
Streptococcus pyogenes [16] = test: Bacterial killing activity of Streptococcus pyogenes at >=1 ug/ml; assay type: functional
In short: (§3)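 CLSI time-kill in medium with 2 to 5% lysed horse blood; starting inoculum approximately 10^7 CFU/ml; dalbavancin at 0.25, 1, 4 and 16 µg/ml; viable counts followed to 24 h, killing expressed as log10 decrease.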

Staphylococcus aureus [17] = test: Antimicrobial activity against methicillin-resistant Staphylococcus aureus FB1065524 by broth microdilution method; assay type: functional; in short: as §1
Staphylococcus aureus [18] = test: Antimicrobial activity against vancomycin-intermediate Staphylococcus aureus FB988644; assay type: functional
Streptococcus pyogenes [19] = test: Bacterial killing activity of Streptococcus pyogenes at 0.25 ug/ml; assay type: functional; in short: as §3
Staphylococcus aureus [20] = test: Antimicrobial activity against methicillin-susceptible Staphylococcus aureus FB1050986 by broth microdilution method; assay type: functional; in short: as §1
Enterococcus faecalis [21] = test: Antimicrobial activity against vancomycin-susceptible Enterococcus faecalis FB766782; assay type: functional
Staphylococcus aureus [22] = test: Bacterial killing activity of vancomycin-intermediate Staphylococcus aureus at 8 to 32 ug/ml; assay type: functional
Staphylococcus aureus [23] = test: Bacterial killing activity of methicillin-susceptible Staphylococcus aureus at 8 to 32 ug/ml; assay type: functional
Staphylococcus aureus [24] = test: Bacterial killing activity of methicillin-resistant Staphylococcus aureus at 8 to 32 ug/ml; assay type: functional
Streptococcus pyogenes [25] = test: Bactericidal activity against Streptococcus pyogenes; assay type: functional

| Structure (SMILES) | MBC (Staphylococcus aureus [2]) [mg/L] | MBC [3] [mg/L] | MIC [3] [mg/L] | MBC (Staphylococcus aureus [4]) [mg/L] | MBC [5] [mg/L] | MBC (Enterococcus faecium [6]) [mg/L] | MBC [7] [mg/L] | MBC [8] [mg/L] | MIC [8] [mg/L] | MBC (Enterococcus faecium [9]) [mg/L] | MBC [10] [mg/L] | MBC (Streptococcus pyogenes [12]) [mg/L] | MBC (Streptococcus pyogenes [13]) [mg/L] | MBC (Enterococcus faecalis [14]) [mg/L] | MBC (Streptococcus pyogenes [15]) [mg/L] | MBC (Staphylococcus aureus [17]) [mg/L] | MBC (Staphylococcus aureus [18]) [mg/L] | MBC (Staphylococcus aureus [20]) [mg/L] | MBC (Enterococcus faecalis [21]) [mg/L] | also measured |
| --- | --- | --- | --- | --- | --- | --- | --- | --- | --- | --- | --- | --- | --- | --- | --- | --- | --- | --- | --- | --- |
| CN[C@H]1C(=O)N[C@@H]2Cc3ccc(cc3)Oc3cc4cc(c3O[C@@H]3O[C@H](C(=O)O)[C@@H](O)[C@H](O)[C@H]3NC(=O)CCCCCCCCC(C)C)Oc3ccc(cc3Cl)[C@@H](O)[C@@H]3NC(=O)[C@H](NC(=O)[C@@H]4NC(=O)[C@@H](NC2=O)c2cc(cc(O)c2Cl)Oc2cc1ccc2O)c1ccc(O)c(c1)-c1c(O[C@H]2O[C@H](CO)[C@@H](O)[C@H](O)[C@@H]2O)cc(O)cc1[C@@H](C(=O)NCCCN(C)C)NC3=O [DALBAVANCIN] | 0.06 (≈ 0.033 µM) | 0.12 (≈ 0.0661 µM) | 0.03 (≈ 0.0165 µM) | 0.06 (≈ 0.033 µM) | 0.06 (≈ 0.033 µM) | 2 (≈ 1.1 µM) | 0.06 (≈ 0.033 µM) | 0.25 (≈ 0.138 µM) | 0.12 (≈ 0.0661 µM) | 2 (≈ 1.1 µM) | 0.03 (≈ 0.0165 µM) | 0.008 (≈ 0.0044 µM) | 0.25 (≈ 0.138 µM) | 8 (≈ 4.4 µM) | 0.008 (≈ 0.0044 µM) | 0.5 (≈ 0.275 µM) | 2 (≈ 1.1 µM) | 1 (≈ 0.55 µM) | 4 (≈ 2.2 µM) | Activity (Staphylococcus aureus [1]): Active; MIC (Staphylococcus aureus [2]): 0.06 mg/L (≈ 0.033 µM); MIC (Staphylococcus aureus [4]): 0.06 mg/L (≈ 0.033 µM); MIC [5]: 0.06 mg/L (≈ 0.033 µM); MIC (Enterococcus faecium [6]): 0.015 mg/L (≈ 0.00826 µM); MIC [7]: 0.06 mg/L (≈ 0.033 µM); MIC (Enterococcus faecium [9]): 0.03 mg/L (≈ 0.0165 µM); MIC [10]: 0.03 mg/L (≈ 0.0165 µM); Activity (Staphylococcus aureus [11]): Active; MIC (Streptococcus pyogenes [12]): 0.008 mg/L (≈ 0.0044 µM); MIC (Streptococcus pyogenes [13]): 0.008 mg/L (≈ 0.0044 µM); MIC (Enterococcus faecalis [14]): 0.03 mg/L (≈ 0.0165 µM); MIC (Streptococcus pyogenes [15]): 0.008 mg/L (≈ 0.0044 µM); Log10 cfu (Streptococcus pyogenes [16]): 5; MIC (Staphylococcus aureus [17]): 0.06 mg/L (≈ 0.033 µM); MIC (Staphylococcus aureus [18]): 1 mg/L (≈ 0.55 µM); Log10 cfu (Streptococcus pyogenes [19]): >3; MIC (Staphylococcus aureus [20]): 0.06 mg/L (≈ 0.033 µM); MIC (Enterococcus faecalis [21]): 0.06 mg/L (≈ 0.033 µM) |
| CN[C@H](CC(C)C)C(=O)N[C@H]1C(=O)N[C@@H](CC(N)=O)C(=O)N[C@H]2C(=O)N[C@H]3C(=O)N[C@H](C(=O)N[C@H](C(=O)O)c4cc(O)cc(O)c4-c4cc3ccc4O)[C@H](O)c3ccc(c(Cl)c3)Oc3cc2cc(c3O[C@@H]2O[C@H](CO)[C@@H](O)[C@H](O)[C@H]2O[C@H]2C[C@](C)(N)[C@H](O)[C@H](C)O2)Oc2ccc(cc2Cl)[C@H]1O [VANCOMYCIN] | 1 (≈ 0.69 µM) | > 32 | 1 (≈ 0.69 µM) | 1 (≈ 0.69 µM) | 2 (≈ 1.38 µM) | 16 (≈ 11 µM) | 2 (≈ 1.38 µM) | 4 (≈ 2.76 µM) | 4 (≈ 2.76 µM) | > 32 | 2 (≈ 1.38 µM) | 0.5 (≈ 0.345 µM) | > 2 | > 32 | 0.5 (≈ 0.345 µM) | 1 (≈ 0.69 µM) | 8 (≈ 5.52 µM) | 2 (≈ 1.38 µM) | > 32 | Log10 cfu (Staphylococcus aureus [22]): >=3; Log10 cfu (Staphylococcus aureus [23]): >=3; Log10 cfu (Staphylococcus aureus [24]): >=3; Log10 cfu (Streptococcus pyogenes [25]): <2 |

Reference: ChEMBL document CHEMBL1146196, “Bactericidal activity and resistance development profiling of dalbavancin” (2007)
